Reference: ChEMBL document CHEMBL1123064, “[1,4]Benzoxazine-2,3-diones as antiallergic agents” (J Med Chem, 1985)

Key:
[1] = tested on: Rattus norvegicus; test: Inhibition of antigen-induced […] at a dose of 25 mg/kg in passive cutaneous anaphylaxis in the male Sprague-Dawley rats; type: functional
Summary of the method: (§1)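 IgE antiserum was raised in male Sprague-Dawley rats with im ovalbumin/aluminum hydroxide plus ip B. pertussis. Naive rats were sensitized intradermally at dorsal sites (antiserum 1:20). After 48 h, groups of four received oral compound or vehicle (1% methylcellulose). 10 min later, iv challenge with 4 mg ovalbumin in 1% Evans blue; blued wheal areas measured at 30 min; Student's t test.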

[2] = species: Rattus norvegicus; test: Concentration required to inhibit antigen-induced release of histamine (AIR) by 50% from passively sensitized rat mast cells; type: functional, cell-based; conditions: read-out: I50
Summary of the method: (§2)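 Washed rat mast cells, passively sensitized in vitro with rat anti-ovalbumin serum, washed again, then challenged with ovalbumin; histamine release measured. Compounds dissolved in Me2SO (final 0.17%). I50 read from concentration-dependent inhibition; number of experiments in parentheses. DSCG positive control in every experiment.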

[3] = tested on: Rattus norvegicus; test: Effective dose against passive cutaneous anaphylaxis in rat when administered perorally.; type: functional; conditions: po; summary of the method: as §1
[4] = tested on: Rattus norvegicus; test: Effective dose against passive cutaneous anaphylaxis when administered perorally.; type: functional; conditions: po; summary of the method: as §1
[5] = tested on: Rattus norvegicus; test: Percent Inhibition of antigen-induced release of histamine at a dose of 50 mg/kg in passive cutaneous anaphylaxis in the male Sprague-Dawley rats; type: functional; summary of the method: as §1
[6] = species: Rattus norvegicus; test: Concentration required to inhibit antigen-induced release of histamine (AIR) by 50% from passively sensitized rat mast cells at p<0.01; type: functional, cell-based; conditions: Mast cell, read-out: I50; summary of the method: as §2
[7] = tested on: Rattus norvegicus; test: Effective dose against passive anaphylaxis in rat when administered intraperitoneally.; type: functional; conditions: ip
[8] = tested on: Rattus norvegicus; test: Inhibition of antigen-induced release of histamine at a dose of 50 mg/kg in passive cutaneous anaphylaxis in the male Sprague-Dawley rats; type: functional; summary of the method: as §1
[9] = tested on: Rattus norvegicus; test: Effective dose against passive cutaneous anaphylaxis in rat when administered intraperitoneally.; type: functional; conditions: ip

Row | SMILES | inhibition in vivo at 25 mg/kg [1] [%] | IC50 [2] [µM] | inhibition in vivo at 50 mg/kg [5] [%] | further results
1 | O=c1[nH]c2cc(Cl)ccc2oc1=O | 14 |  |  | 
2 | COc1ccc2oc(=O)c(=O)[nH]c2c1 | 21 | 15 |  | 
3 | O=c1[nH]c2cc3[nH]c(=O)c(=O)oc3cc2oc1=O | 13 | 3 |  | ED50 [3]: > 125 mg/kg
4 | O=c1[nH]c2cc(C(F)(F)F)ccc2oc1=O | 20 | 100 |  | 
5 | O=c1[nH]c2cc3oc(=O)c(=O)[nH]c3cc2oc1=O | 0 | 1.2 |  | ED50 [3]: > 125 mg/kg
6 | C=CCc1cc(OC)c2oc(=O)c(=O)[nH]c2c1 | 77 | 10 |  | ED50 [4]: 7 mg/kg
7 | O=c1[nH]c2cc3ccccc3cc2oc1=O | 11 |  | 45 | IC50 [6]: 45 µM
8 | O=c1[nH]c2cc3c(cc2oc1=O)CCCC3 | 15 | 10 |  | ED50 [3]: 96 mg/kg
9 | COc1ccc2[nH]c(=O)c(=O)oc2c1 | 33 | 28 |  | 
10 | COC(=O)c1cc(OC)c2oc(=O)c(=O)[nH]c2c1 | 35 | 3.4 |  | 
11 | COc1cc2[nH]c(=O)c(=O)oc2cc1OC | 45 | 30 | 100 | ED50 [3]: 20 mg/kg
12 | CCOC(=O)C(=O)Nc1ccc2oc(=O)c(=O)[nH]c2c1 |  | 60 |  | 
13 | Cc1ccc2[nH]c(=O)c(=O)oc2c1 |  | 32 | 97 | 
14 | COc1cccc2[nH]c(=O)c(=O)oc12 | 88 | 7 | 89 | ED50 [3]: 14 mg/kg
15 | CCOC(=O)c1ccc2oc(=O)c(=O)[nH]c2c1 | 0 | 10 |  | 
16 | O=c1[nH]c2ccccc2oc1=O |  | 42 | 70 | 
17 | O=c1[nH]c2c(ccc3ccccc32)oc1=O |  | < 100 | 18 | 
18 | N#Cc1ccc2[nH]c(=O)c(=O)oc2c1 |  | 15 |  | ED50 [7]: 23 mg/kg; inhibition in vivo at 50 mg/kg [8]: 14%
19 | O=c1[nH]c2cc([N+](=O)[O-])ccc2oc1=O |  | 0.8 | 91 | inhibition in vivo at 50 mg/kg [8]: 24%
20 | O=C(O)c1ccc2[nH]c(=O)c(=O)oc2c1 | 7 | 16 | 83 | 
21 | O=c1[nH]c2ccc(O)cc2oc1=O |  | 170 |  | 
22 | O=C([O-])c1cc(=O)c2c(OCC(O)COc3cccc4oc(C(=O)[O-])cc(=O)c34)cccc2o1.[Na+].[Na+] [CROMOLYN SODIUM] |  | 4.5 |  | ED50 [9]: 6 mg/kg
